Assay results taken from ChEMBL document CHEMBL1158469 (J Med Chem, 2009).
Calls of active or inactive are those of the source. The calls are words filed in the database; no cut-off is given here.

Experiments:
[1] = Induction of apoptosis in human BP3 cells after 1 to 2 days by FITC-annexin V and propidium iodide assay; format: functional, cell-based
Mus musculus [2] = test: Reduction of spleen weight in human Bcl2 expressing B6 transgenic mouse at 72 umol/kg, ip administered as single dose after 24 hrs; format: functional; design: scale not given: the % may be the effect or the level left
Procedure, shortened: (§1)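 Age- and sex-matched B6Bcl2 transgenic mice (human BCL-2/IgH minigene, B cells accumulating in spleen), free of aggressive lymphoma. Single ip injection at 72 μmol/kg in 500 μL ethanol:Cremophor EL:saline 10:10:80; controls got vehicle alone. Killed with Avertin after 24 h and spleen weighed. Shrinkage expressed as percentage of maximum spleen-weight reduction.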

[3] = Cytotoxicity against wild type mouse fibroblast assessed as induction of cell death at 10 uM by FITC-annexin V and propidium iodide assay; format: cell-based
Procedure, shortened: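 Wild-type MEFs seeded at half a million per well in DMEM with 10% FCS. Next day compound added at 0, 2.5, 5.0, 7.5 or 10 μM. On the following day, floating and trypsinized adherent cells were pooled and stained with Annexin V-FITC and PI in binding buffer. Analyzed by flow cytometry, with double-negative cells counted as viable.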

[4] = Cytotoxicity against human H1299 cells assessed as cell viability after 72 hrs by ATP-LITE assay; format: functional, cell-based; conditions: NCI-H1299, 72 h
Procedure, shortened: (§2)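 ATP-LITE viability readout. Seeded 24 h before dosing (H460, H1299 at 2000 cells/well; PC3 at 3000 cells/well) in 12F2 or RPMI1640 with 5 mM L-glutamine, 5% FBS and pen/strep. Fresh 5% medium added, then compounds in 0.1% DMSO final. Viability read after 72 h treatment and normalized to DMSO-treated cells.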

[5] = Cytotoxicity against Bax/Bak double knockout mouse fibroblast assessed as induction of cell death at 10 uM by FITC-annexin V and propidium iodide assay; format: cell-based
Procedure, shortened: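 MEFs (wild-type and Bax/Bak double knockout) seeded at half a million per well in DMEM with 10% FCS; next day compound added at final 0, 2.5, 5.0, 7.5 and 10 μM. After about one day, floating and trypsinised adherent cells were pooled and stained with Annexin V-FITC and PI. Flow cytometry scored Annexin V-negative/PI-negative cells as viable.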

[6] = molecular target: Bcl-2-like protein 1 (Homo sapiens) (UniProt Q07817); test: Inhibition of Bcl-xL at 200 uM by 1D 1H NMR binding assay
NCI-H460 = test: Cytotoxicity against human H460 cells assessed as cell viability after 72 hrs by ATP-LITE assay; format: functional, cell-based; conditions: NCI-H460, 72 h; procedure, shortened: as §2
Mus musculus [7] = test: Induction of spleen weight shrinkage in human Bcl2 expressing B6 transgenic mouse at 72 umol/kg, ip administered as single dose after 24 hrs; format: functional; procedure, shortened: as §1
[8] = Induction of apoptosis in human RS11846 cells after 1 to 2 days by FITC-annexin V and propidium iodide assay; format: functional, cell-based
[9] = Cytotoxicity against human PC3-ML cells assessed as cell viability after 72 hrs by ATP-LITE assay; format: functional, cell-based; procedure, shortened: as §2
Mus musculus [10] = test: Toxicity in BALB/c mouse assessed as mortality at 75 mg/kg, ip administered as single dose after 14 days; format: organism-based; design: dose 75 mg/kg, route intraperitoneal; conditions: in vivo, 336 h
[11] = Chemical stability after 60 days at room temperature by HPLC/LC-MS analysis; format: physicochemical; conditions: 1440 h
Procedure, shortened: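 Solid compounds stored in air at room temperature for 60 days. Stability followed by HPLC combined with LC-MS.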

Mus musculus [12] = test: Toxicity in BALB/c mouse assessed as mortality at 25 mg/kg, ip administered as single dose after 14 days; format: organism-based; design: dose 25 mg/kg, route intraperitoneal; conditions: in vivo, 336 h
Mus musculus [13] = test: Toxicity in BALB/c mouse assessed as weight loss at 75 mg/kg, ip after 5 days; format: organism-based; design: dose 75 mg/kg, route intraperitoneal; conditions: in vivo, 120 h
Procedure, shortened: (§3)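 Tolerability study in five mice given a single ip dose of 100, 75, 50 or 25 mg/kg. Animals observed for 14 days, recording body weight loss as morbidity and mortality.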

Mus musculus [14] = test: Toxicity in BALB/c mouse assessed as mortality at 100 mg/kg, ip administered as single dose after 14 days; format: organism-based; design: dose 100 mg/kg, route intraperitoneal; conditions: in vivo, 336 h
Mus musculus [15] = test: Toxicity in BALB/c mouse assessed as mortality at 50 mg/kg, ip administered as single dose after 14 days; format: organism-based; design: dose 50 mg/kg, route intraperitoneal; conditions: in vivo, 336 h
Mus musculus [16] = test: Toxicity in human Bcl2 expressing B6 transgenic mouse assessed as gastrointestinal toxicity at 42 umol/kg, ip administered as single dose; format: organism-based; conditions: in vivo
Mus musculus [17] = test: Toxicity in BALB/c mouse assessed as weight loss at 25 mg/kg, ip administered as single dose after 14 days; format: organism-based; design: dose 25 mg/kg, route intraperitoneal; conditions: in vivo, 336 h
Mus musculus [18] = test: Toxicity in human Bcl2 expressing B6 transgenic mouse administered as single dose at 72 umol/kg, ip after 24 hrs; format: organism-based; conditions: in vivo
Mus musculus [19] = test: Toxicity in mouse assessed as reduction of spleen weight at 42 mg/kg, ip; format: organism-based; design: dose 42 mg/kg, route intraperitoneal; conditions: in vivo
Procedure, shortened: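 B6Bcl2 transgenic mice, six per group, given a single ip dose of 42 mg/kg (60 μmol/kg) in ethanol:Cremophor EL:saline 10:10:80; six vehicle-injected controls. Spleens weighed 24 h after injection. Data are means ± S.E. (n = 6).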

Mus musculus [20] = test: Toxicity in human Bcl2 expressing B6 transgenic mouse assessed as weight loss at 42 umol/kg, ip administered as single dose; format: organism-based; conditions: in vivo
[21] = Stability in rat plasma after 1 hr at 37.5 degC; format: ADME, cell-free; conditions: read-out: Stability
Procedure, shortened: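 Compound incubated in rat plasma for 1 h; percentage of parent remaining was reported.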

[22] = Stability in rat liver microsome at 4 uM after 1 hr; format: ADME; conditions: liver microsomes, read-out: Stability
Procedure, shortened: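 Compound incubated for 1 h in rat microsomal preparations; percentage of parent remaining was reported.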

Mus musculus [23] = test: Reduction of spleen weight in human Bcl2 expressing B6 transgenic mouse at 42 umol/kg, ip administered as single dose after 24 hrs; format: functional; design: scale not given: the % may be the effect or the level left
Mus musculus [24] = test: Toxicity in BALB/c mouse assessed as recovery of weight loss administered as single ip dose after 14 days; format: organism-based; conditions: in vivo, 336 h; procedure, shortened: as §3
[25] = Membrane permeability assessed as drug permeation at 100 uM at pH 7.2 after 8 hrs by PAMPA; format: ADME; conditions: pH 7.2, 8 h
Mus musculus [26] = test: Toxicity in BALB/c mouse assessed as weight loss at 50 mg/kg, ip administered as single dose after 14 days; format: organism-based; design: dose 50 mg/kg, route intraperitoneal; conditions: in vivo, 336 h; procedure, shortened: as §3
Mus musculus [27] = test: Gastrointestinal toxicity in human Bcl2 expressing B6 transgenic mouse at 50 mg/kg, ip administered as single dose after 24 hrs; format: organism-based; design: dose 50 mg/kg, route intraperitoneal; conditions: in vivo
Bcl-2-related protein A1 = molecular target: T1, Bcl-2-related protein A1 (Homo sapiens, UniProt Q16548); test: Displacement of F-BakBH3 from Bfl-1 by fluorescence polarization assay
T1 sequence (Q16548 whole entry): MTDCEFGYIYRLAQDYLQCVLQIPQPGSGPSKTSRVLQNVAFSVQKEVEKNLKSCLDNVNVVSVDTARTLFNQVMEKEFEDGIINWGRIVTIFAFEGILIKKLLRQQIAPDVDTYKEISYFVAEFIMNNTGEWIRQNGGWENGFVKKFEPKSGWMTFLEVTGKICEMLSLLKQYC

Chain of Bcl-2-like protein 1 (Homo sapiens) (Q07817 whole entry): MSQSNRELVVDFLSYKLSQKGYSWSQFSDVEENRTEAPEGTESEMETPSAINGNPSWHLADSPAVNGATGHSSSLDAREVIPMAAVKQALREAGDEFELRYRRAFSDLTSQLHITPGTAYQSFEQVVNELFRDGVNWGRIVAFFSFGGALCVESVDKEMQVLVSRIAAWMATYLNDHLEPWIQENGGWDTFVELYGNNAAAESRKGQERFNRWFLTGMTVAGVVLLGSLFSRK

Compound: Cc1cc2c(C(C)C)c(O)c(O)c(C=O)c2c(O)c1-c1c(C)cc2c(C(C)C)c(O)c(O)c(C=O)c2c1O [GOSSYPOL]
- EC50 [1]: 1.42 µM
- Activity (Mus musculus [2]): <=20%
- Activity [3]: Active
- EC50 [4]: 6 µM
- Activity [5]: Active
- Activity [6]: Active
- EC50 (NCI-H460): 3 µM
- Activity (Mus musculus [7]): <=40%
- EC50 [8]: 4.2 µM
- EC50 [9]: 3.1 µM

Compound: Cc1cc2c(C(=O)NCC(C)c3ccccc3)c(O)c(O)cc2c(O)c1-c1c(C)cc2c(C(=O)NCC(C)c3ccccc3)c(O)c(O)cc2c1O (centres undefined)
- Activity (Mus musculus [10]): Non-toxic
- Stability [11]: Stable
- Activity (Mus musculus [12]): Non-toxic
- Activity (Mus musculus [2]): 40%
- Activity [3]: 80%
- Activity (Mus musculus [13]): Non-toxic
- Activity (Mus musculus [14]): Non-toxic
- Activity [6]: Active
- Activity (Mus musculus [15]): Non-toxic
- Activity (Mus musculus [16]): Non-toxic
- Activity (Mus musculus [17]): Non-toxic
- Activity (Mus musculus [18]): Toxic
- Activity (Mus musculus [19]): Non-toxic
- Activity (Mus musculus [7]): 85%
- Activity (Mus musculus [20]): 7.8%
- remaining at 1 h [21]: 96%
- remaining at 1 h, 4 µM [22]: 76%
- Activity (Mus musculus [23]): 70%
- Activity (Mus musculus [24]): 80%
- logPe [25]: -7.51 log cm/s
- Activity (Mus musculus [26]): <= 15%
- Activity (Mus musculus [27]): Toxic

Compound: Cc1cc2c(C(C)C)c(O)c(O)cc2c(O)c1-c1c(C)cc2c(C(C)C)c(O)c(O)cc2c1O [APOGOSSYPOL]
- EC50 [1]: 4.7 µM
- Stability [11]: Stable
- Activity (Mus musculus [2]): <=20%
- Activity (Mus musculus [18]): Non-toxic
- IC50 (Bcl-2-related protein A1): > 10 µM
- EC50 (NCI-H460): 3.5 µM
- Activity (Mus musculus [7]): <=40%
- remaining at 1 h [21]: 53%
- EC50 [8]: 5 µM
- remaining at 1 h, 4 µM [22]: 64%
- logPe [25]: -7.16 log cm/s
- EC50 [9]: 10.4 µM
